Measured values from different studies.
Lines come from different studies, so protocols differ.
Target: Serine/threonine-protein kinase Nek10 (NEK10, Homo sapiens, UniProt Q6ZWH5)
Residues used in one study (Q6ZWH5 1-1172): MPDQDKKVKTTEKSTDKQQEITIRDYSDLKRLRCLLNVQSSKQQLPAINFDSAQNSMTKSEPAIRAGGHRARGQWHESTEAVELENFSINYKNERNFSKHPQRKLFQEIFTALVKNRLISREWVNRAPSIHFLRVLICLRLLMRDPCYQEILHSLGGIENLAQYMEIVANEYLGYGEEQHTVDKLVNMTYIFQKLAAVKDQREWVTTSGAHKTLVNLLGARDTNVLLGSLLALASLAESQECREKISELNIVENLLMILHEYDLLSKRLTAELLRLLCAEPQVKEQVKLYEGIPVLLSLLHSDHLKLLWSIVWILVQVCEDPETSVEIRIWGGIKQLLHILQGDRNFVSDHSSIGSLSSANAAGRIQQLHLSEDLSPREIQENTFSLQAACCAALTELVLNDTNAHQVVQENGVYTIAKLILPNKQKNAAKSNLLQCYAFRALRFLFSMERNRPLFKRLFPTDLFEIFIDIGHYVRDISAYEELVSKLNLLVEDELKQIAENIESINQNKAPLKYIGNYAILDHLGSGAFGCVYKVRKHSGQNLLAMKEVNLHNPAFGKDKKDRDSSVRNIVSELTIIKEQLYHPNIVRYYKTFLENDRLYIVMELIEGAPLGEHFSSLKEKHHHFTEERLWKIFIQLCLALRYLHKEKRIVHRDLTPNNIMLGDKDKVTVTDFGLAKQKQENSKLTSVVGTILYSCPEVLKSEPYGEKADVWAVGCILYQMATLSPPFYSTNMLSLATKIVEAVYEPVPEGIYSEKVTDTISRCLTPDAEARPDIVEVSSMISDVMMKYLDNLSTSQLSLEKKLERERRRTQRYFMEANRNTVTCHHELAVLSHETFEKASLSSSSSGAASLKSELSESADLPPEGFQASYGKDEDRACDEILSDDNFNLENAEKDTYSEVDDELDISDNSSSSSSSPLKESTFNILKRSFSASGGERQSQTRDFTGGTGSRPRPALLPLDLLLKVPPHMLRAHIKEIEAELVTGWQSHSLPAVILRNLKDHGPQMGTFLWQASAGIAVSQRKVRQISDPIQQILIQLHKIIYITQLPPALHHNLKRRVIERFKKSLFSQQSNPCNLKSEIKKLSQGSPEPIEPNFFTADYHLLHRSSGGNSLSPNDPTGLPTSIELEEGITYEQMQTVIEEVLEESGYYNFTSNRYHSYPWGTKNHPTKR

SMILES | effect on | technique | concentration | remaining binding [%]
O=C(NCC1CCOCC1)c1n[nH]cc1NC(=O)c1c(F)cccc1F | binding | competition with immobilised ligand | 1 µM | 72
CNC(=O)c1ccc(Nc2ncc(C(F)(F)F)c(NCc3nccnc3N(C)S(C)(=O)=O)n2)cc1 | cell-free assay | competition with immobilised ligand | 0.1 µM | 100
C=CC(=O)N1CCC(C(=O)NCC(=O)N2CCN(c3nc(-c4cnc(N)nc4C(F)F)nc(N4CCOCC4)n3)CC2)CC1 | binding | competition with immobilised ligand | 1 µM | 76
COc1cnc(Nc2cccc(S(N)(=O)=O)c2)nc1N1CCN(c2ccccc2)CC1 | binding | competition with immobilised ligand | 1 µM | 69
COc1cccc(CNC(=O)c2nc3scc(COCc4ccc(C(=O)O)cc4)c3c(=O)[nH]2)c1 | cell-free assay | competition with immobilised ligand | 1 µM | 61.7
Nc1ncc2c(n1)-c1c([nH]c3ccc(C#CC4CC4)cc13)CCCC2 | binding | competition with immobilised ligand | 1 µM | 79
CS(=O)(=O)N1CCCC(NC(=O)[C@H](CCC2CCCCC2)NC(=O)c2ccc(CNC(=O)c3cnc4ccccn34)cc2)C1 (stereo partly drawn) | cell-free assay | competition with immobilised ligand | 0.1 µM | 100
N[C@@H]1CCN(c2nccc(-c3cnn4ncccc34)n2)C1 | binding | – | 1 µM | 100
O=C(c1ccc(Nc2ncc(Cl)c(-c3cc4ccccc4s3)n2)cc1)N1CCC(N2CCCC2)CC1 | binding | competition with immobilised ligand | 1 µM | 74
Cc1c[nH]c2nccc(Oc3c(F)cc(Nc4cc(Cl)nc(N)n4)cc3F)c12 | cell-free assay | competition with immobilised ligand | 0.1 µM | 75
COc1ncc2cc3ccccc3nc2c1C#N | cell-free assay | competition with immobilised ligand | 5 µM | 98
Nc1c(C(=O)NCc2ccc(C(=O)NCCCC3CCCCC3)cc2)cnn1-c1ccccc1 | cell-free assay | competition with immobilised ligand | 0.1 µM | 100
CC1CCCN1c1nccc(-c2cnn3ncccc23)n1 (stereo not drawn) | binding | – | 1 µM | 100
O=C(c1ccc(Nc2nccc(-c3cc4ccccc4s3)n2)cc1)N1CCC(N2CCCC2)CC1 | binding | competition with immobilised ligand | 1 µM | 43
C[C@H]1CCN(c2nccc(-c3cnn4ncccc34)n2)C1 | binding | – | 1 µM | 91
FC(F)(F)Oc1cccc(-c2cnc3ccc(-c4ccncc4)nn23)c1 | cell-free assay | competition with immobilised ligand | 5 µM | 28
O=C(NCCCN1CCOCC1)c1ccc(Nc2nccc(-c3cc4ccccc4s3)n2)cc1 | binding | competition with immobilised ligand | 1 µM | 59
c1cnn2ncc(-c3ccnc(N4CCC45COC5)n3)c2c1 | binding | – | 1 µM | 98
